{"source": "ChEMBL document CHEMBL4382210", "about": "“Identification of novel benzothiopyranone compounds against Mycobacterium tuberculosis through scaffold morphing from benzothiazinones” (Eur J Med Chem, 2018)", "key": {"[1]": {"molecular_target": "Voltage-gated inwardly rectifying potassium channel KCNH2 (Homo sapiens, UniProt Q12809)", "sequence (Q12809 whole entry)": "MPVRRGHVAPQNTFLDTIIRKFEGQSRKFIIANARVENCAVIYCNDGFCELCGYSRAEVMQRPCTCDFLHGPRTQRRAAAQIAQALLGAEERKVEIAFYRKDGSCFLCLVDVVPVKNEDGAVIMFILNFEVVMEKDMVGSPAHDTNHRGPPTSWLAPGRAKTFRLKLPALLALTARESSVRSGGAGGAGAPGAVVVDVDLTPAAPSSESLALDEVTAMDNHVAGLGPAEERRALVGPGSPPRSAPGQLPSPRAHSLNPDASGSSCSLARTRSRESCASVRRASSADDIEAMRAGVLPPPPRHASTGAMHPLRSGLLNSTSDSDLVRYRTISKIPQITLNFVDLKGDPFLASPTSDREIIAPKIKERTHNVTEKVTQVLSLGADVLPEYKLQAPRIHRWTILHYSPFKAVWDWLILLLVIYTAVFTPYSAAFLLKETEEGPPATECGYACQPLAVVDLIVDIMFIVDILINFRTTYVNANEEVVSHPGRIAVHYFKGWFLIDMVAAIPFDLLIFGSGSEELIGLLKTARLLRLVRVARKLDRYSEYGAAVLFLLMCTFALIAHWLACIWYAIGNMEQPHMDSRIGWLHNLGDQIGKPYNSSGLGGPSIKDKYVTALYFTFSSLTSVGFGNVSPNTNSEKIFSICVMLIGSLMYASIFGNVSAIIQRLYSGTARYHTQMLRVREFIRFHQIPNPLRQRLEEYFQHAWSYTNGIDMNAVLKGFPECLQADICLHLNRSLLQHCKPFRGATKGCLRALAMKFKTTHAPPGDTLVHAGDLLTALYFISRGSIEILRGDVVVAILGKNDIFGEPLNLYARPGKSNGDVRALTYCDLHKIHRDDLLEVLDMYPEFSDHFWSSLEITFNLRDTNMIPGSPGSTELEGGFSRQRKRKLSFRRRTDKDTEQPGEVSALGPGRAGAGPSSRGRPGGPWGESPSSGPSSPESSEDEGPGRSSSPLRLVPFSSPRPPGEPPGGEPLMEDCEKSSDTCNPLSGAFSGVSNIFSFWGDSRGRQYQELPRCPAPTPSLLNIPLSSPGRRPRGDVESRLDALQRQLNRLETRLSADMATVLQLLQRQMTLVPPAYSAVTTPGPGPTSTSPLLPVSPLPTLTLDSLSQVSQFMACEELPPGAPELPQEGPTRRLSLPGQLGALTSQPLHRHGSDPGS", "assay": "Inhibition of human ERG expressed in HEK293 cells by whole-cell patch clamp assay", "assay_type": "cell-based", "in_short": "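HEK293 cells stably transfected with hERG. Current recorded by whole-cell manual patch clamp at 25 °C, sampled at 10 kHz. Five concentrations tested (30, 10, 3.0, 1.0, 0.3 µM) in duplicate for IC50, with dofetilide as positive control.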"}, "[2]": {"assay": "Selectivity index, ratio of IC50 for human HepG2 cells to MIC=>90 for Mycobacterium tuberculosis H37Rv", "assay_type": "toxicity", "settings": "read-out: Selectivity Index"}, "[3]": {"assay": "Metabolic stability in CD-1 mouse liver microsomes assessed as parent compound remaining at 1 uM measured after 30 mins in presence of NADPH by LC-MS/MS analysis", "assay_type": "ADME, Microsome", "settings": "read-out: Stability", "in_short": "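Male CD-1 mouse or pooled human liver microsomes (1 mg/mL protein), compound at 1 µM, 37 °C. Reaction started with 1 mM NADPH and quenched with cold ACN/MeOH containing internal standard. Parent remaining measured by LC-MS/MS; the 30-min value is normalised to time zero.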"}, "[4]": {"assay": "Elimination half life in BALB/C mouse at 10 mg/kg, iv by LC/TSQ quantum access mass spectrometry", "assay_type": "ADME, organism-based", "settings": "in vivo, read-out: beta t1/2 (converted)", "in_short": "(§1)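 Male Balb/c mice (22–23 g), three per route. Single dose of 25 mg/kg p.o. (2.5 mg/mL in 0.5% carboxymethyl cellulose + 0.5% Tween 80) or 10 mg/kg i.v. (2.0 mg/mL in 20% HP-β-CD with 4 mol/L HCl). Blood sampled 5, 15, 30 min, 1, 2, 4, 7, 24 h. Plasma extracted with acetonitrile plus terfenadine internal standard, then LC-MS/MS on a C18 column. F = (AUCpo×dose_iv)/(AUCiv×dose_po).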"}, "[5]": {"assay": "Clearance in BALB/C mouse at 10 mg/kg, iv by LC/TSQ quantum access mass spectrometry", "assay_type": "ADME, organism-based", "settings": "in vivo", "in_short": "as §1"}, "Cytochrome P450 2C19": {"molecular_target": "Cytochrome P450 2C19 (Homo sapiens, UniProt P33261)", "sequence (P33261 whole entry, canonical isoform)": "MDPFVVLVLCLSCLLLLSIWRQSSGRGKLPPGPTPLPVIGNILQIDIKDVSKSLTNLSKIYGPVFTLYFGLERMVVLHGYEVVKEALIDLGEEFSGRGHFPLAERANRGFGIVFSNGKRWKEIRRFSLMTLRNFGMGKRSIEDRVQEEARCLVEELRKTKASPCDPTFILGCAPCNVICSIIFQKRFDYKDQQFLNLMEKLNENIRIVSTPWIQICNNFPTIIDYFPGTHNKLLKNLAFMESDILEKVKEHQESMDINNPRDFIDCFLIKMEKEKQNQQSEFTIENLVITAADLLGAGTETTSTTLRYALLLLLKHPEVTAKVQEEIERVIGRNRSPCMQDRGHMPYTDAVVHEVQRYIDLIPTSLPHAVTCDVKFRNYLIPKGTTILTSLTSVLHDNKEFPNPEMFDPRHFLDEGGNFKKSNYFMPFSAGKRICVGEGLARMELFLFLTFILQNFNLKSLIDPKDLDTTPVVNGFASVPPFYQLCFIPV", "assay": "Inhibition of CYP2C19 in human liver microsomes after 20 mins by LC-MS/MS analysis", "assay_type": "ADME", "in_short": "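Compound at 0.1–50 µM incubated 20 min with human liver microsomes (0.2 mg/mL) and the CYP isoform, alongside isoform-specific probe substrates. Substrate remaining measured by LC-MS/MS at each concentration to derive IC50.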"}, "Vero": {"tested_on": "Vero", "assay": "Cytotoxicity against African green monkey Vero cells assessed as reduction in cell viability after 48 hrs by MTT assay", "assay_type": "cell-based", "settings": "Chlorocebus sabaeus", "in_short": "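Vero or HepG2 cells in RPMI1640 with 10% FBS at 37 °C, 5% CO2, seeded at 4×10^5 cells/mL. Threefold dilutions at 64–0.26 µg/mL final for 48 h. Cells then washed with HBSS, MTT added for 4 h, absorbance read at 492 nm. IC50 taken relative to untreated control.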"}, "[6]": {"assay": "Intrinsic clearance in human hepatocytes assessed per million cells at 1 uM incubated up to 120 mins by LC-MS/MS analysis", "assay_type": "ADME, cell-based, Hepatocyte", "settings": "read-out: CLH", "in_short": "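Pooled male CD-1 mouse or pooled human hepatocytes at 1 million cells/mL final, compound at 1 µM. Incubated at 37 °C in a CO2 incubator with shaking (~100 rpm). Samples taken at 0, 15, 30, 60, 90 and 120 min and quenched with cold ACN/MeOH containing internal standard. Parent compound remaining measured by LC-MS/MS.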"}, "[7]": {"assay": "AUC (0 to infinity) in BALB/C mouse at 10 mg/kg, iv by LC/TSQ quantum access mass spectrometry", "assay_type": "ADME, organism-based", "set-up": "dose 10 mg/kg, route intravenous, time infinity", "settings": "in vivo", "in_short": "as §1"}, "[8]": {"assay": "Oral bioavailability in BALB/C mouse at 25 mg/kg by LC/TSQ quantum access mass spectrometry", "assay_type": "ADME, organism-based", "settings": "in vivo", "in_short": "as §1"}, "[9]": {"assay": "MRT (0 to infinity) in BALB/C mouse at 25 mg/kg, po by LC/TSQ quantum access mass spectrometry", "assay_type": "ADME, organism-based", "settings": "in vivo", "in_short": "as §1"}, "[10]": {"assay": "Tmax in BALB/C mouse at 25 mg/kg, po by LC/TSQ quantum access mass spectrometry", "assay_type": "ADME, organism-based", "settings": "in vivo", "in_short": "as §1"}}, "data": [{"compound": "O=c1cc(N2CCN(CC3CCCCC3)CC2)sc2c([N+](=O)[O-])cc(C(F)(F)F)cc12", "values": [{"measurement": "IC50", "setting": "[1]", "value": "> 30", "unit": "µM"}, {"measurement": "selectivity ratio", "setting": "[2]", "value": "> 4000"}, {"measurement": "remaining at 0.5 h, 1 µM", "setting": "[3]", "value": 61.5, "unit": "%"}, {"measurement": "half-life", "setting": "[4]", "value": 6.54, "unit": "h"}, {"measurement": "clearance", "setting": "[5]", "value": 1.94, "unit": "L/h/kg"}, {"measurement": "IC50", "setting": "Cytochrome P450 2C19", "value": "> 50", "unit": "µM"}, {"measurement": "IC50", "setting": "Vero", "value": "> 64", "unit": "mg/L"}, {"measurement": "hepatocyte CLint at 1 µM", "setting": "[6]", "value": 3.1, "unit": "µL/min/1e6 cells"}, {"measurement": "AUC(0-inf)", "setting": "[7]", "value": 5.18, "unit": "µg·h/mL"}, {"measurement": "bioavailability", "setting": "[8]", "value": 13.1, "unit": "%"}, {"measurement": "MRT inf", "setting": "[9]", "value": 6.59, "unit": "h"}, {"measurement": "Tmax", "setting": "[10]", "value": 0.5, "unit": "h"}]}]}
